# Compounds with a hit are over-represented: about 2.1% of the library has one in this group of screens.
# CRFR2-BP antag – blocks CRF-induced signaling of the CRF-BP/CRF-R2 complex. HEK293 CRF-R2/CRF-BP, CRF-induced calcium fluorescence. inhibition, % at 11.8 µM. 0.59% of 350,000 active;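 active = inhibition of the ligand-induced calcium signal above about 50% at the single tested concentration, limit read from the data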
# CRFBP-R2 agonist – CRF-BP/CRF-R2 complex agonism; HEK293 CRF-R2/CRF-BP, calcium dye fluorescence (FLIPR); percent of saturating CRF peptide response; activation, % at 13.2 µM; 0.46% of 350,000 active; AID 588473;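 active = activation of at least 50%, plus an integration ratio under a set limit after plate pattern correction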;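 note: plate controls were neutral control wells without compound for no effect and CRF at EC100 for full effect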
# Cardio protect – protects H9c2 cardiomyocytes from peroxide injury | H2O2 injury protection, ATPLite, 2 h | protection from H2O2 cell death, % at 20 µM | 0.63% of 360,000 active;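 active = compounds giving at least 50% protection of heart cells from peroxide-induced death in the single-dose screen, raw or plate-pattern-corrected value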;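 note: 0% = DMSO wells with peroxide and 100% = DMSO wells without peroxide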
# UCH37 DUB inh – human UCH37 deubiquitinating enzyme inhibition; Q9Y5K5; purified proteasome/UCH37, Ub-AMC cleavage fluorescence; inhibition, % (concentration not given with the values); 0.33% of 330,000 active;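 active = mean inhibition over replicate wells above about 20%, limit read from the data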;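 note: 0% = compound-free wells with enzyme and 100% = wells lacking proteasome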
# Target sequence (Q9Y5K5 whole entry, looked up): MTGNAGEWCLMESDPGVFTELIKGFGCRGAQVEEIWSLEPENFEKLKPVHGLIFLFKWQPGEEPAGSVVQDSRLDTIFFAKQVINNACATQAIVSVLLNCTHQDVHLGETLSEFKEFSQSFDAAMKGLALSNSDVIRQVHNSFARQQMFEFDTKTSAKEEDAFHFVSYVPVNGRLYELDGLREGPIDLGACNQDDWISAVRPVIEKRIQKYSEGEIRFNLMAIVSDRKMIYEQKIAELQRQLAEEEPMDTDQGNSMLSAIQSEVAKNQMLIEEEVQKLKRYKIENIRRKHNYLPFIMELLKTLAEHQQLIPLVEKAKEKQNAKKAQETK
#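 Reagent: Ub-AMC substrate; assay system: Proteasome-associated human UCH37 deubiquitinase; controls: no-proteasome and no-compound wells; read-out: % inhibition of Ub-AMC cleavage fluorescence; timing: 30 min preincubation with enzyme, 25 min cleavage at room temperature; signal: AMC fluorescence from Ub-AMC cleavage, excitation 355 nm, emission 460 nm; buffer or medium: Tris-HCl pH 7.4 plus ovalbumin, ATP-MgCl2, DTT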
# beta cell repl – induces beta-cell replication in MIN6 cells; MIN6 cells proliferation, ATPlite luminescence, 48 h; cells starved in 0.2% serum; 100% = growth in 10% serum; 0.29% of 330,000 active; proliferation, % at 10 µM; AID 2380;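 active = compounds whose signal lies at least 3.5 SD above the mean of all wells on their plate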;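 note: 0% = DMSO-treated cells in low-serum medium and 100% = 10% serum control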
# hiPSC survival – enhancers of human iPSC single-cell survival; survival enhancement, % at 20 µM; 0.044% of 360,000 active; hiPSC single-cell survival, ATPlite luminescence; 100% = ROCK inhibitor wells, 0% = DMSO; AID 602274; in the data active = survival enhancement above about 18%;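 note: cells exposed to compounds for 16 hours before the ATP read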
# The depositor's hits bear a star; i = inactive; . = no result shown.
SMILES,CRFR2-BP antag,CRFBP-R2 agonist,Cardio protect,UCH37 DUB inh,beta cell repl,hiPSC survival
Cc1ccc2c(c1)CCCN2C(=O)CCc1nc2ccccc2c(=O)[nH]1,31.8,0.8,76.3*,0.4,-3.0,-0.5
CCOC(=O)c1cc(=O)cc(C(=O)OCC)o1,50.2*,-2.0,9.3,3.0,2.6,0.1
O=C(Cn1[nH]c(=O)c2ccccc2c1=O)OCC(=O)N(Cc1ccccc1)Cc1ccccc1,-16.6,1.3,105.7*,1.0,-2.2,2.3
CCC1SC(=NS(=O)(=O)c2cccs2)N(C2CCCCC2)C1=O (stereo not drawn),.,.,.,-0.9,.,.
Cc1[nH]c2ccccc2c1C=NNC(=O)c1cc(-c2cccs2)[nH]n1,.,.,.,-14.6,.,.
O=C(NN=Cc1ccc(N2CCCC2)c([N+](=O)[O-])c1)c1cccnc1,.,.,.,21.2*,.,.
Fc1ccc(-n2cc(-c3ccccc3)c3c(N4CCOCC4)ncnc32)cc1,-15.2,2.6,58.0*,3.9,-6.8,1.1
CCCCN1C(=O)/C(=C/C=C2\Oc3ccccc3N2CC)SC1=S,-365.4,287.2*,-9.0,6.2,.,1.0
CCN(CC(=O)Nc1ccc(OC)cc1)C(=O)c1cc(S(=O)(=O)N2CCOCC2)ccc1N1CCCC1,69.9*,-1.6,0.3,1.5,1.2,-0.5
CCN(c1cccc(C)c1)c1nc2ccsc2c(=O)s1,69.9*,-6.3,-11.1,-29.7,-3.4,2.9
CCOC(=O)C1=C(CSc2nc(-c3ccccc3)ccc2C#N)OC(N)=C(C#N)C1c1ccc(OC)cc1 (stereo not drawn),-87.6,50.3*,-8.9,-24.2,-3.9,-2.3
Cc1nn(-c2ccccc2)c(NC(=O)c2cccs2)c(-c2ccccc2Cl)c1=O,111.0*,2.6,-2.3,2.8,0.1,0.0
Cc1nc(C)c(C(=O)NN=Cc2ccco2)s1,.,.,.,5.3,.,.
CN(CC(=O)Nc1ccccc1Cl)C(=O)CCc1nc2ccccc2c(=O)[nH]1,17.8,-0.6,64.0*,-0.3,-0.8,-0.2
COCCn1c(SCc2nnc(-c3ccccc3)o2)nc2sc3c(c2c1=O)CCC3,54.8*,1.1,-2.9,7.8,.,0.1
C[C@]12c3[nH]c4ccccc4c3CCN1C(=O)C(CC(=O)NCC13CC4CC(CC(C4)C1)C3)C[C@@H]2C(=O)N1CCCCC1 (stereo partly drawn),-8.9,3.6,-13.2,-1.1,-4.9,-2.5
Cc1ccc(NC(=O)c2ccc(OC(=O)COc3ccc(Cl)cc3C)cc2)cc1,-4.3,-0.8,-5.8,3.9,-4.4,-0.7
CCn1c(SCC(=O)NN=C(C)c2ccncc2)nc2ccccc21,.,.,.,0.5,.,.
COc1cccc(C(=O)CSc2nnc(-c3cc(OC)c(OC)c(OC)c3)o2)c1,9.4,0.7,58.0*,2.5,-2.2,-0.9
CCN(CC)CCNS(=O)(=O)c1ccc2[nH]cc(C(=O)O)c(=O)c2c1,16.6,-3.1,2.9,-3.8,-1.3,1.8
COC(=O)C1=C(NC(=O)c2cccc(OC)c2)CCS1,67.2*,-4.5,2.1,-8.7,-2.8,-2.2
CCCNC(=O)OC[C@H]1O[C@H](CCON=C[C@@H](NS(=O)(=O)c2ccc(C)cc2)[C@H](C)/C=C/CC(=O)OC)C=C[C@@H]1Oc1ccc(OC)cc1,.,.,.,-1.7,.,.
CCOC(=O)c1c2c(n(Cc3ccccc3)c1C)C(=O)C(=O)c1ccccc1-2,24.8,0.6,-11.1,.,.,-1.2
O=C1C2=C(c3ccccc31)[N+](=O)C1CCCCC1N2[O-] (stereo not drawn),-7.7,2.0,-4.6,26.8*,-0.1,-0.2
CC(=NNC(=O)Cn1ccc(C(F)(F)F)n1)c1ccco1,.,.,.,-0.7,.,.
SMILES,CRFR2-BP antag,CRFBP-R2 agonist,Cardio protect,UCH37 DUB inh,beta cell repl,hiPSC survival
O=C(CSc1nc2ccccc2o1)N/N=C/c1ccccc1,27.3,0.2,-3.1,.,0.8,-0.7
CCOc1ccc(-n2c(SCC(=O)NCc3ccco3)nc3c([nH]c4ccccc43)c2=O)cc1,78.0*,0.3,22.9,-2.9,-2.4,1.0
COc1ccc(CNC(=O)c2cccc3c(-c4cccc(C(N)=O)c4)coc23)cc1OC,.,.,-7.5,.,.,-2.5
CCc1ccccc1N1C(=O)C2CC=CCC2C1=O (stereo not drawn),-3.6,3.6,4.2,-0.5,4.0,4.4
O=C(O)c1ccc(-c2ccc(/C=c3/sc4nc5ccccc5n4c3=O)o2)cc1Cl,-86.4,118.0*,9.0,.,-3.9,0.0
C=CCn1c(-c2ccc(N)cc2)nc2ccccc21,8.8,0.0,-2.1,-44.1,-5.1,-2.4
O=C1N/C(=C/c2ccc(N3CCOCC3)o2)C(=O)N1c1ccccc1,56.4*,-0.4,-4.5,10.3,.,-1.2
COc1ccc(NC(=O)Cc2ccc(Cl)c(Cl)c2)cn1,17.9,-1.9,-13.1,2.7,1.9,-1.2
CN1C(=O)C2(N=c3ccccc3=N2)c2ccccc21,68.3*,-0.1,11.2,-3.6,-2.7,0.5
Cc1ccc(C=NNC(=O)C2CC(=O)N(c3ccccc3)C2)s1 (stereo not drawn),.,.,.,5.1,.,.
CCOC(=O)COc1cccc2c(=O)n(CC(=O)N3CCc4ccccc43)ccc12,-22.2,1.3,10.5,-4.6,0.2,-0.5
Clc1ccccc1N=Nc1ccccn1,-42.8,63.2*,-2.4,.,.,-0.4
Cn1c(CCNC(=O)c2ccco2)nc2cc(NC(=O)c3ccccc3)ccc21,-7.0,0.3,4.1,4.1,-1.3,-0.6
COc1ccccc1-c1ccc(SCc2cccc(F)c2)nn1,53.4*,0.0,-25.5,.,1.9,2.0
O=C1CC(C(=O)Nc2ccc(Cl)c(Cl)c2)S/C(=N\N=Cc2ccco2)N1 (stereo not drawn),.,.,.,4.3,.,.
COCCN1CC(=O)N(c2cccc(C)c2C)C(c2ccc(Cl)cc2)C1=O (stereo not drawn),56.2*,-2.8,-2.9,5.0,-2.4,1.7
O=C(CC1SC(=Nc2ccccc2)N(CCCCO)C1=O)NCc1ccccc1 (stereo not drawn),-2.4,-2.3,0.5,25.9*,-3.0,-1.9
COC(=O)c1ccc(COC(=O)Cc2n[nH]c(=O)c3ccccc23)cc1,8.1,-1.7,38.6,0.8,-1.9,12.0
N#Cc1c2ccc(O)cc2n2ccccc12,-70.8,72.5*,69.0*,-74.0,-1.7,-1.5
CCCc1cc(=O)oc2cc(OC(=O)CN3C(=O)NC4(CCCC4)C3=O)ccc12,20.2,2.9,61.1*,i,4.3,-0.4

# Screens from PubChem.
